Our source for the IC50 and IC12 values is ChEMBL document CHEMBL1144065, “Synthesis of furanonaphthoquinones with hydroxyamino side chains” (J Nat Prod, 1999).

The term pIC50 denotes the negative decadic logarithm of the IC50, by convention in mol/L.

Molecules are shown by their SMILES. pIC50: −log10 of the molar value.

The test system of one assay is Vero. Nature of the assay: Cytotoxicity against african green monkey Vero cells. In kind it is cell-based. The conditions noted are these: Chlorocebus sabaeus.
Assay [1] has as its system Saccharomyces cerevisiae. The assay is described as follows: Growth inhibition of Yeast expressing rad52 mutant by yeast bioassay. In kind it is functional. Summed up: (§1)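 Agar diffusion assay: 100 µL wells cut in an agar layer overlaid with the repair-deficient yeast strain (∆rad52, or ∆rad52∆top1). IC12 in µg/mL is the concentration giving a 12 mm inhibition zone around the well.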

Assay [2] relates to Saccharomyces cerevisiae. The assay is described as follows: Growth inhibition of Yeast expressing rad52.top1 mutant by yeast bioassay. In kind it is functional. In outline: as §1
A short description of assay [3]: Cytotoxicity against rat H4IIE cells by XTT assay. It is filed as functional, cell-based. In outline: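 H4IIE rat hepatoma cells in culture; growth read out with the XTT protocol. IC50 in µM is the concentration giving 50% growth inhibition. Active compounds were run in two separate assays, and both values are reported.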
Background: Tetrazolium dyes change colour on reduction, which living cells bring about.

On to `CC(O)c1cc2c(o1)C(=O)c1ccccc1C2=O` (configuration not stated), for which the pIC50 with Vero is 4.82. In addition, the IC12 in the assay with Saccharomyces cerevisiae [1] is 14 µg/mL.
Consider `CC(CO)(CO)NCc1cc2c(o1)C(=O)c1ccccc1C2=O`, for which the IC12 was 240 µg/mL in the assay on Saccharomyces cerevisiae [2] and over 500 µg/mL in the assay with Saccharomyces cerevisiae [1]. Besides, the pIC50 in assay [3] was 5.70.
For `O=Cc1cc2c(o1)C(=O)c1ccccc1C2=O`, the IC12 with Saccharomyces cerevisiae [2] stood at 44 µg/mL; in the assay on Saccharomyces cerevisiae [1], 160 µg/mL. The compound further gave a negative logarithm of the IC50 (pIC50) in assay [3] of 5.70.
As to `O=C1c2ccccc2C(=O)c2oc(CNC(CO)(CO)CO)cc21`, the IC12 in the assay on Saccharomyces cerevisiae [2] was over 250 µg/mL; in the assay with Saccharomyces cerevisiae [1], over 500 µg/mL. The compound also gave a negative-log IC50 (pIC50) in assay [3] of under 4.70.
For the compound `O=C1c2ccccc2C(=O)c2oc(CNCC(O)CO)cc21` (configuration not stated), the IC12 with Saccharomyces cerevisiae [2] is 220 µg/mL; with Saccharomyces cerevisiae [1] it was over 500 µg/mL. Moreover, in assay [3], the pIC50 is 5.70.
`CC(C)(CO)NCc1cc2c(o1)C(=O)c1ccccc1C2=O`: the IC12 in the assay on Saccharomyces cerevisiae [2] is 210 µg/mL; in the assay on Saccharomyces cerevisiae [1] it was over 500 µg/mL. In addition, the pIC50 in assay [3] was 5.40.
The corresponding values for `COc1cc(OC)c2c(c1)C(=O)c1occc1C2=O` are 125 µg/mL, over 8000 µg/mL and 5.30.
Turning to `COc1ccc2cn(C(C)(CO)CO)c3c2c1C(=O)c1ccoc1-3`, the IC12 in the assay on Saccharomyces cerevisiae [2] and with Saccharomyces cerevisiae [1] was over 500 µg/mL in each case. The compound also gave a negative-log IC50 (pIC50) in assay [3] of under 4.70.
Regarding `CCC(CO)(CO)NCc1cc2c(o1)C(=O)c1ccccc1C2=O`, the IC12 with Saccharomyces cerevisiae [2] and in the assay on Saccharomyces cerevisiae [1] was over 500 µg/mL in each case. In addition, the negative logarithm of the IC50 (pIC50) in assay [3] is 5.30.
With `COc1cccc2c1C(=O)c1ccoc1C2=O`, the IC12 was 44 µg/mL in the assay with Saccharomyces cerevisiae [2] and 152 µg/mL in the assay on Saccharomyces cerevisiae [1]. Further, the pIC50 in assay [3] was 5.15.
Consider `O=C1c2ccccc2C(=O)c2occc21`, for which the IC12 turned out to be 17 µg/mL with Saccharomyces cerevisiae [2] and 83 µg/mL in the assay with Saccharomyces cerevisiae [1]. In addition, the negative-log IC50 (pIC50) in assay [3] was 5.30.
